Test results as given in ChEMBL document CHEMBL1143542, “Structure-activity relationships of bivalent aminoglycosides and evaluation of their microbiological activities” (2005).
≈ marks a conversion by molar mass, not a printed value.

How the values were obtained:
Enterococcus faecalis = experiment: In vitro minimum inhibitory concentration against Enterococcus faecalis 29212; format: functional
Method in brief: (§1)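 Broth microdilution following CLSI M100-S12. Stocks were 10 mg/mL in water, diluted in Mueller–Hinton broth to a top level of 128, then serially 2-fold in plates. Bacteria in cation-adjusted Mueller–Hinton broth were mixed 1:1 with drug and incubated 16–20 h at 35 °C. MIC was the lowest concentration with no visible growth. Run in duplicate with no-antibiotic and no-inoculum (sterility) controls.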

Staphylococcus aureus [1] = experiment: In vitro minimum inhibitory concentration against Staphylococcus aureus MRSA 3359; format: functional; method in brief: as §1
Pseudomonas aeruginosa [2] = experiment: In vitro minimum inhibitory concentration against Pseudomonas aeruginosa ATCC 27853; format: functional; method in brief: as §1
Staphylococcus aureus [3] = experiment: In vitro minimum inhibitory concentration against Staphylococcus aureus ATCC 29213; format: functional; method in brief: as §1
Pseudomonas aeruginosa [4] = experiment: In vitro minimum inhibitory concentration against Pseudomonas aeruginosa PAO-1 Minimum inhibitory concentration against Pseudomonas aeruginosa PAO-1; format: functional; method in brief: as §1
Escherichia coli = experiment: In vitro minimum inhibitory concentration against Escherichia coli ATCC 25922; format: functional; method in brief: as §1
Pseudomonas aeruginosa [5] = experiment: Susceptibility testing against Pseudomonas aeruginosa ATCC 27853; S=Susceptible; format: functional, organism-based
Method in brief: (§2)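 Disk diffusion susceptibility profiling against a panel of empirically used antipseudomonal antibiotics. Each strain was categorised as susceptible (S) or intermediate (I).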

Pseudomonas aeruginosa [6] = experiment: Susceptibility testing against Pseudomonas aeruginosa PAE_NUH01; R=Resistant; format: functional, organism-based
Method in brief: (§3)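 Disk diffusion susceptibility profiling of P. aeruginosa reference and clinical isolates against empirically used antipseudomonal antibiotics. Each isolate was categorised as susceptible, intermediate or resistant.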

Pseudomonas aeruginosa [7] = experiment: Susceptibility testing against Pseudomonas aeruginosa PAE_NUH20; S=Susceptible; format: functional, organism-based; method in brief: as §2
Pseudomonas aeruginosa [8] = experiment: Susceptibility testing against Pseudomonas aeruginosa PAE_NUH21; S=Susceptible; format: functional, organism-based; method in brief: as §2
Pseudomonas aeruginosa [9] = experiment: Susceptibility testing against Pseudomonas aeruginosa PAE_NUH02; R=Resistant; format: functional, organism-based; method in brief: as §3
Pseudomonas aeruginosa [10] = experiment: Susceptibility testing against Pseudomonas aeruginosa PAE_NUH25; S=Susceptible; format: functional, organism-based; method in brief: as §2
Pseudomonas aeruginosa [11] = experiment: Susceptibility testing against Pseudomonas aeruginosa PAE_NUH04; R=Resistant; format: functional, organism-based; method in brief: as §3
Pseudomonas aeruginosa [12] = experiment: Susceptibility testing against Pseudomonas aeruginosa PAE_NUH03; R=Resistant; format: functional, organism-based; method in brief: as §3
Pseudomonas aeruginosa [13] = experiment: Susceptibility testing against Pseudomonas aeruginosa PAE_NUH17; S=Susceptible; format: functional, organism-based; method in brief: as §2
Pseudomonas aeruginosa [14] = experiment: Susceptibility testing against Pseudomonas aeruginosa PAE_NUH05; R=Resistant; format: functional, organism-based; method in brief: as §3
Pseudomonas aeruginosa [15] = experiment: Susceptibility testing against Pseudomonas aeruginosa PAE_NUH19; S=Susceptible; format: functional, organism-based; method in brief: as §2
Pseudomonas aeruginosa [16] = experiment: Susceptibility testing against Pseudomonas aeruginosa PAE_NUH07; S=Susceptible; format: functional, organism-based; method in brief: as §2
Pseudomonas aeruginosa [17] = experiment: Susceptibility testing against Pseudomonas aeruginosa PAE_NUH22; S=Susceptible; format: functional, organism-based; method in brief: as §2
Pseudomonas aeruginosa [18] = experiment: Susceptibility testing against Pseudomonas aeruginosa PAE_NUH06; R=Resistant; format: functional, organism-based; method in brief: as §3
Pseudomonas aeruginosa [19] = experiment: Susceptibility testing against Pseudomonas aeruginosa PAE_NUH24; S=Susceptible; format: functional, organism-based; method in brief: as §2
Pseudomonas aeruginosa [20] = experiment: Susceptibility testing against Pseudomonas aeruginosa PAE_NUH23; S=Susceptible; format: functional, organism-based; method in brief: as §2
Pseudomonas aeruginosa [21] = experiment: Susceptibility testing against Pseudomonas aeruginosa PAE_NUH18; S=Susceptible; format: functional, organism-based; method in brief: as §2
Pseudomonas aeruginosa [22] = experiment: In vitro minimum inhibitory concentration against Pseudomonas aeruginosa PAO-1; format: functional; method in brief: as §1

Structure (SMILES)	MIC (Enterococcus faecalis)	MIC (Staphylococcus aureus [1])	MIC (Pseudomonas aeruginosa [2])	MIC (Staphylococcus aureus [3])	MIC (Pseudomonas aeruginosa [4])	MIC (Escherichia coli)	further results
NC[C@@H]1C[C@H](O)[C@@H](N)[C@H](O[C@H]2[C@H](O)[C@@H](OC[C@@H](O)CNCCCNC[C@@H](O)CO[C@@H]3[C@@H](O)[C@H](O[C@H]4O[C@H](CN)[C@@H](O)C[C@H]4N)[C@@H](N)C[C@H]3N)[C@H](N)C[C@@H]2N)O1	> 20.9 µg/mL	10.4 µg/mL (≈ 13 µM)	2.6 µg/mL (≈ 3.25 µM)	1.3 µg/mL (≈ 1.63 µM)	1.3 µg/mL (≈ 1.63 µM)	20.9 µg/mL (≈ 26.2 µM)	–
NCC[C@H](O)C(=O)N[C@@H]1C[C@H](N)[C@@H](O[C@H]2O[C@H](CN)[C@@H](O)[C@H](O)[C@H]2O)[C@H](O)[C@H]1O[C@H]1O[C@H](CO)[C@@H](O)[C@H](N)[C@H]1O	–	–	–	–	–	–	Activity (Pseudomonas aeruginosa [5]): Susceptible; Activity (Pseudomonas aeruginosa [6]): Resistant; Activity (Pseudomonas aeruginosa [7]): Susceptible; Activity (Pseudomonas aeruginosa [8]): Susceptible; Activity (Pseudomonas aeruginosa [9]): Resistant; Activity (Pseudomonas aeruginosa [10]): Susceptible; Activity (Pseudomonas aeruginosa [11]): Resistant; Activity (Pseudomonas aeruginosa [12]): Resistant; Activity (Pseudomonas aeruginosa [13]): Susceptible; Activity (Pseudomonas aeruginosa [14]): Resistant; Activity (Pseudomonas aeruginosa [15]): Susceptible; Activity (Pseudomonas aeruginosa [16]): Susceptible; Activity (Pseudomonas aeruginosa [17]): Susceptible; Activity (Pseudomonas aeruginosa [18]): Resistant; Activity (Pseudomonas aeruginosa [19]): Susceptible; Activity (Pseudomonas aeruginosa [20]): Susceptible; Activity (Pseudomonas aeruginosa [21]): Susceptible
CN(CCOCCOCCN(C)C[C@@H](O)CO[C@@H]1[C@@H](O)[C@H](N)C[C@H](N)[C@H]1O[C@H]1O[C@H](CN)[C@@H](O)[C@H](O)[C@H]1N)C[C@@H](O)CO[C@@H]1[C@@H](O)[C@H](N)C[C@H](N)[C@H]1O[C@H]1O[C@H](CN)[C@@H](O)[C@H](O)[C@H]1N	> 50 µg/mL	> 50 µg/mL	> 50 µg/mL	> 50 µg/mL	> 50 µg/mL	> 50 µg/mL	–
CCN(CCN(CC)C[C@@H](O)CO[C@@H]1[C@@H](O)[C@H](N)C[C@H](N)[C@H]1O[C@H]1O[C@H](CN)[C@@H](O)[C@H](O)[C@H]1N)C[C@@H](O)CO[C@@H]1[C@@H](O)[C@H](N)C[C@H](N)[C@H]1O[C@H]1O[C@H](CN)[C@@H](O)[C@H](O)[C@H]1N	> 50 µg/mL	> 50 µg/mL	> 50 µg/mL	> 50 µg/mL	–	> 50 µg/mL	MIC (Pseudomonas aeruginosa [22]): > 50 µg/mL

Further lines, with some results ahead:

MIC (Enterococcus faecalis)	MIC (Staphylococcus aureus [1])	MIC (Pseudomonas aeruginosa [2])	MIC (Staphylococcus aureus [3])	MIC (Pseudomonas aeruginosa [4])	MIC (Escherichia coli)	Structure (SMILES)	further results
32 µg/mL (≈ 39.4 µM)	16 µg/mL (≈ 19.7 µM)	2 µg/mL (≈ 2.46 µM)	0.5 µg/mL (≈ 0.615 µM)	2 µg/mL (≈ 2.46 µM)	4 µg/mL (≈ 4.92 µM)	NC[C@@H]1C[C@H](O)[C@@H](N)[C@H](O[C@H]2[C@H](O)[C@@H](OC[C@@H](O)CNCCCCNC[C@@H](O)CO[C@@H]3[C@@H](O)[C@H](O[C@H]4O[C@H](CN)[C@@H](O)C[C@H]4N)[C@@H](N)C[C@H]3N)[C@H](N)C[C@@H]2N)O1	–
20.9 µg/mL (≈ 24.8 µM)	20.9 µg/mL (≈ 24.8 µM)	10.4 µg/mL (≈ 12.4 µM)	0.6 µg/mL (≈ 0.713 µM)	2.6 µg/mL (≈ 3.09 µM)	5.2 µg/mL (≈ 6.18 µM)	CN(CCCCN(C)C[C@@H](O)CO[C@@H]1[C@@H](O)[C@H](O[C@H]2O[C@H](CN)[C@@H](O)C[C@H]2N)[C@@H](N)C[C@H]1N)C[C@H](O)CO[C@@H]1[C@@H](O)[C@H](O[C@@H]2O[C@H](CN)C[C@H](O)[C@H]2N)[C@@H](N)C[C@H]1N	–
> 50 µg/mL	> 50 µg/mL	12.5 µg/mL (≈ 13.9 µM)	6.3 µg/mL (≈ 6.99 µM)	50 µg/mL (≈ 55.5 µM)	25 µg/mL (≈ 27.7 µM)	CN(CCCCCCN(C)C[C@@H](O)CO[C@@H]1[C@@H](O)[C@H](N)C[C@H](N)[C@H]1O[C@H]1O[C@H](CN)[C@@H](O)[C@H](O)[C@H]1N)C[C@@H](O)CO[C@@H]1[C@@H](O)[C@H](N)C[C@H](N)[C@H]1O[C@H]1O[C@H](CN)[C@@H](O)[C@H](O)[C@H]1N	–
> 50 µg/mL	50 µg/mL (≈ 57.4 µM)	1.6 µg/mL (≈ 1.84 µM)	50 µg/mL (≈ 57.4 µM)	–	25 µg/mL (≈ 28.7 µM)	NC[C@H]1O[C@H](O[C@H]2[C@H](OC[C@H](O)CN[C@H]3CC[C@H](NC[C@@H](O)CO[C@@H]4[C@@H](O)[C@H](N)C[C@H](N)[C@H]4O[C@H]4O[C@H](CN)[C@@H](O)[C@H](O)[C@H]4N)CC3)[C@@H](O)[C@H](N)C[C@@H]2N)[C@H](N)[C@@H](O)[C@@H]1O	–
